According to ChEMBL document CHEMBL1150781, “High-level gentamicin resistance mediated by a Tn4001-like transposon in seven nonclonal hospital isolates of Streptococcus pasteurianus” (2007):
≈ marks a conversion by molar mass, not a printed value.

Columns and labels:
Format in all cases: functional
[1] = tested on: Streptococcus pasteurianus; assay: Antibacterial activity against high-level gentamicin resistant Streptococcus pasteurianus SB10 isolate carrying transposon-borne resistance gene [aac(6')Ie-aph(2'')Ia] by agar dilution method
Summary of the method: (§1)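 MIC by agar dilution following CLSI guidelines; test organisms were clinical S. bovis/S. pasteurianus isolates recovered from blood cultures.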

[2] = tested on: Streptococcus pasteurianus; assay: Antibacterial activity against high-level gentamicin resistant Streptococcus pasteurianus SB28 isolate carrying transposon-borne resistance gene [aac(6')Ie-aph(2'')Ia] by agar dilution method; summary of the method: as §1
[3] = tested on: Streptococcus pasteurianus; assay: Antibacterial activity against high-level gentamicin resistant Streptococcus pasteurianus SB30 isolate carrying transposon-borne resistance gene [aac(6')Ie-aph(2'')Ia] by agar dilution method; summary of the method: as §1
[4] = tested on: Streptococcus pasteurianus; assay: Antibacterial activity against high-level gentamicin resistant Streptococcus pasteurianus SB33 isolate carrying transposon-borne resistance gene [aac(6')Ie-aph(2'')Ia] by agar dilution method; summary of the method: as §1
[5] = tested on: Streptococcus pasteurianus; assay: Antibacterial activity against high-level gentamicin resistant Streptococcus pasteurianus SB34 isolate carrying transposon-borne resistance gene [aac(6')Ie-aph(2'')Ia] by agar dilution method; summary of the method: as §1
[6] = tested on: Streptococcus pasteurianus; assay: Antibacterial activity against high-level gentamicin resistant Streptococcus pasteurianus SB40 isolate carrying transposon-borne resistance gene [aac(6')Ie-aph(2'')Ia] by agar dilution method; summary of the method: as §1
[7] = tested on: Streptococcus pasteurianus; assay: Antibacterial activity against high-level gentamicin resistant Streptococcus pasteurianus SB41 isolate carrying transposon-borne resistance gene [aac(6')Ie-aph(2'')Ia] by agar dilution method; summary of the method: as §1
Enterococcus faecalis = assay: Antimicrobial activity against Enterococcus faecalis ATCC 29212 by agar dilution method
Streptococcus equinus = assay: Antibacterial activity against Streptococcus bovis ATCC 33317 by agar dilution method
Summary of the method: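 MIC read by agar dilution against S. bovis/S. pasteurianus, run to CLSI guidelines.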

Row | SMILES | MIC [1] | MIC [2] | MIC [3] | MIC [4] | MIC [5] | MIC [6] | MIC [7] | MIC (Enterococcus faecalis) | MIC (Streptococcus equinus)
1 | NCC[C@H](O)C(=O)N[C@@H]1C[C@H](N)[C@@H](O[C@H]2O[C@H](CN)[C@@H](O)[C@H](O)[C@H]2O)[C@H](O)[C@H]1O[C@H]1O[C@H](CO)[C@@H](O)[C@H](N)[C@H]1O [AMIKACIN] | 64 µg/mL (≈ 109 µM) | 512 µg/mL (≈ 874 µM) | 128 µg/mL (≈ 219 µM) | 32 µg/mL (≈ 54.6 µM) | 32 µg/mL (≈ 54.6 µM) | 32 µg/mL (≈ 54.6 µM) | 32 µg/mL (≈ 54.6 µM) | 64 µg/mL (≈ 109 µM) | 64 µg/mL (≈ 109 µM)
2 | CCC[C@@H]1C[C@@H](C(=O)N[C@@H]([C@H]2O[C@H](SC)[C@H](O)[C@@H](O)[C@H]2O)[C@H](C)Cl)N(C)C1 [CLINDAMYCIN] | 256 µg/mL (≈ 602 µM) | 16 µg/mL (≈ 37.6 µM) | 0.5 µg/mL (≈ 1.18 µM) | 512 µg/mL (≈ 1200 µM) | 128 µg/mL (≈ 301 µM) | 512 µg/mL (≈ 1200 µM) | 512 µg/mL (≈ 1200 µM) | 4 µg/mL (≈ 9.41 µM) | < 0.03 µg/mL
3 | CC[C@H]1OC(=O)[C@H](C)[C@@H](O[C@H]2C[C@@](C)(OC)[C@@H](O)[C@H](C)O2)[C@H](C)[C@@H](O[C@@H]2O[C@H](C)C[C@H](N(C)C)[C@H]2O)[C@](C)(O)C[C@@H](C)C(=O)[C@H](C)[C@@H](O)[C@]1(C)O [ERYTHROMYCIN] | > 512 µg/mL | > 512 µg/mL | > 512 µg/mL | > 512 µg/mL | > 512 µg/mL | > 512 µg/mL | > 512 µg/mL | 2 µg/mL (≈ 2.73 µM) | 0.06 µg/mL (≈ 0.0818 µM)
4 | NC[C@H]1O[C@H](O[C@H]2[C@H](O)[C@@H](O[C@H]3O[C@H](CO)[C@@H](O)[C@H](N)[C@H]3O)[C@H](N)C[C@@H]2N)[C@H](O)[C@@H](O)[C@@H]1O [KANAMYCIN] | > 4100 µg/mL | > 4100 µg/mL | 4100 µg/mL (≈ 8450 µM) | 4100 µg/mL (≈ 8450 µM) | > 4100 µg/mL | > 4100 µg/mL | > 4100 µg/mL | 16 µg/mL (≈ 33 µM) | 128 µg/mL (≈ 264 µM)
5 | CN(C)c1ccc(O)c2c1C[C@H]1C[C@H]3[C@H](N(C)C)C(O)=C(C(N)=O)C(=O)[C@@]3(O)C(O)=C1C2=O [MINOCYCLINE] | 8 µg/mL (≈ 17.5 µM) | 16 µg/mL (≈ 35 µM) | 8 µg/mL (≈ 17.5 µM) | 16 µg/mL (≈ 35 µM) | 0.12 µg/mL (≈ 0.262 µM) | 16 µg/mL (≈ 35 µM) | 8 µg/mL (≈ 17.5 µM) | – | –
6 | CCN[C@@H]1C[C@H](N)[C@@H](O[C@H]2OC(CN)=CC[C@H]2N)[C@H](O)[C@H]1O[C@H]1OC[C@](C)(O)[C@H](NC)[C@H]1O [NETILMICIN] | 64 µg/mL (≈ 135 µM) | 512 µg/mL (≈ 1080 µM) | 128 µg/mL (≈ 269 µM) | 16 µg/mL (≈ 33.6 µM) | 32 µg/mL (≈ 67.3 µM) | 16 µg/mL (≈ 33.6 µM) | 8 µg/mL (≈ 16.8 µM) | 4 µg/mL (≈ 8.41 µM) | 16 µg/mL (≈ 33.6 µM)
7 | CN[C@@H]1[C@H](O[C@H]2[C@H](O[C@H]3[C@H](O)[C@@H](O)[C@H](N=C(N)N)[C@@H](O)[C@@H]3N=C(N)N)O[C@@H](C)[C@]2(O)C=O)O[C@@H](CO)[C@H](O)[C@H]1O [STREPTOMYCIN] | 32 µg/mL (≈ 55 µM) | 64 µg/mL (≈ 110 µM) | 64 µg/mL (≈ 110 µM) | 32 µg/mL (≈ 55 µM) | 32 µg/mL (≈ 55 µM) | 32 µg/mL (≈ 55 µM) | 32 µg/mL (≈ 55 µM) | 32 µg/mL (≈ 55 µM) | 64 µg/mL (≈ 110 µM)
8 | CN(C)[C@@H]1C(O)=C(C(N)=O)C(=O)[C@@]2(O)C(O)=C3C(=O)c4c(O)cccc4[C@@](C)(O)[C@H]3C[C@@H]12 [TETRACYCLINE] | 128 µg/mL (≈ 288 µM) | 128 µg/mL (≈ 288 µM) | 128 µg/mL (≈ 288 µM) | 256 µg/mL (≈ 576 µM) | 0.25 µg/mL (≈ 0.563 µM) | 256 µg/mL (≈ 576 µM) | 256 µg/mL (≈ 576 µM) | 16 µg/mL (≈ 36 µM) | 0.25 µg/mL (≈ 0.563 µM)
